# Key:
# [1] = system: Mycobacterium tuberculosis; experiment: Antimycobacterial activity against non replicating persistent form of Mycobacterium tuberculosis H37Rv after 10 days by low oxygen recovery assay; assay type: functional; conditions: 240 h
# Outline: (§1)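 M. tuberculosis H37Rv (ATCC 27294) was tested, in replicating form by MABA and in nonreplicating form by LORA, following published procedures. The value is the MIC, reported as the average of three individual determinations.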
# [2] = system: Mycobacterium tuberculosis; experiment: Antimycobacterial activity against Mycobacterium tuberculosis H37Rv replicating form by alamar blue assay; assay type: functional; outline: as §1
# Vero = experiment: Cytotoxicity against african green monkey Vero cells after 72 hrs; assay type: cell-based; conditions: Chlorocebus sabaeus
# [3] = system: Mycolicibacterium smegmatis; experiment: Antimicrobial activity against Mycobacterium smegmatis; assay type: functional
# Escherichia coli = experiment: Antimicrobial activity against Escherichia coli; assay type: functional
# Staphylococcus aureus = experiment: Antimicrobial activity against Staphylococcus aureus; assay type: functional
# Candida albicans = experiment: Antimicrobial activity against Candida albicans; assay type: functional
Compound,MIC90 [1],MIC90 [2],IC50 (Vero),MIC [3],MIC (Escherichia coli),MIC (Staphylococcus aureus),MIC (Candida albicans)
CCOC(=O)c1cc(COc2cc(C(F)(F)F)nc3c(C(F)(F)F)cccc23)on1,12.2 µM,0.9 µM,,,,,
CCOC(=O)c1cc(/C=C/c2ccc(C(F)(F)F)cc2)on1,6.8 µM,3.9 µM,,,,,
CCOC(=O)c1cc(/C=C/c2ccccc2C(F)(F)F)on1,12.1 µM,3.9 µM,,,,,
CCOC(=O)c1cc(/C=C/c2ccco2)on1,50.2 µM,7.9 µM,> 128 µM,,,,
CCOC(=O)c1cc(CCc2cc(O)cc(O)c2)on1,> 128 µM,> 128 µM,,,,,
CCOC(=O)c1cc(/C=C\c2cccc(OC)n2)on1,45.9 µM,27.5 µM,,,,,
CCOC(=O)c1cc(/C=C/c2c(Cl)ccc(C)c2F)on1,7 µM,3.5 µM,> 128 µM,,,,
CCOC(=O)c1cc(/C=C/c2ccccc2CC)on1,2 µM,0.98 µM,> 128 µM,,,,
CCCCOC(=O)c1cc(/C=C/c2ccc(OC)nc2)on1,6.7 µM,2 µM,,,,,
CCOC(=O)c1cc(/C=C/c2ccnc3ccccc23)on1,2.6 µM,0.2 µM,,,,,
CCOC(=O)c1cc(/C=C/c2ccc(C)c3ccccc23)on1,3.6 µM,17.3 µM,> 128 µM,,,,
CCOC(=O)c1cc(/C=C/c2ccc(N3CCN(C)CC3)cc2)on1,37.4 µM,15.2 µM,,,,,
CCOC(=O)c1cc(/C=C/c2ccc(F)cc2F)on1,13.8 µM,5.3 µM,> 128 µM,,,,
CCOC(=O)c1cc(/C=C/c2cc(Cl)cc(Cl)c2)on1,5.9 µM,5.4 µM,> 128 µM,,,,
O=C(O)c1cc(/C=C/c2cccc(C(F)(F)F)c2)on1,> 128 µM,> 128 µM,,,,,
CCOC(=O)c1cc(/C=C/c2ccccc2)on1,18 µM,11.7 µM,,,,,
CCCCOC(=O)c1cc(/C=C/c2ccnc3ccc(OC)cc23)on1,1.8 µM,1.1 µM,> 128 µM,,,,
CCOC(=O)c1cc(/C=C/c2cc(OCc3ccccc3)cc(OCc3ccccc3)c2)on1,4.7 µM,6.3 µM,> 128 µM,,,,
CCOC(=O)c1cc(/C=C/c2ccsc2)on1,26.9 µM,1.6 µM,> 128 µM,,,,
O=C(O)c1cc(/C=C/c2cccc3ccccc23)on1,> 128 µM,> 128 µM,,,,,
CCCCCCCCOC(=O)c1cc(/C=C/c2c(Cl)cncc2Cl)on1,9.2 µM,10.9 µM,> 128 µM,,,,
CCCCCCC(C)OC(=O)c1cc(/C=C/c2c(Cl)cncc2Cl)on1 (stereo not given),24.2 µM,8.3 µM,> 128 µM,,,,
CCOC(=O)c1cc(/C=C/c2cccc(OC)c2)on1,8.8 µM,3.7 µM,> 128 µM,,,,
CCOC(=O)c1cc(/C=C/c2cc(F)cc(F)c2)on1,8.9 µM,3.7 µM,> 128 µM,,,,
CCOC(=O)c1cc(/C=C/c2ccccc2SC)on1,7.8 µM,0.96 µM,> 128 µM,,,,
CCOC(=O)c1cc(/C=C/c2cccc(N)c2)on1,20.7 µM,7.5 µM,> 128 µM,,,,

Compound,MIC90 [1],MIC90 [2],IC50 (Vero),MIC [3],MIC (Escherichia coli),MIC (Staphylococcus aureus),MIC (Candida albicans)
CCOC(=O)c1cc(/C=C/c2cccc(C(C)C)c2)on1,8.3 µM,3.1 µM,> 128 µM,,,,
CCOC(=O)c1cc(/C=C/c2cc(OC)cc(OC)c2)on1,3.6 µM,2 µM,> 128 µM,,,,
CCOC(=O)c1cc(/C=C/c2ccc(OC)nc2)on1,86.6 µM,1.4 µM,> 128 µM,,,,
CCOC(=O)c1cc(/C=C/c2cccc(Cl)c2)on1,6.7 µM,2.3 µM,> 128 µM,,,,
CCOC(=O)c1cc(/C=C\c2cc(F)cc(F)c2)on1,12.3 µM,29.2 µM,> 128 µM,,,,
CCC(CC)OC(=O)c1cc(/C=C/c2c(Cl)cncc2Cl)on1,8.9 µM,7.9 µM,> 128 µM,,,,
CCOC(=O)c1cc(/C=C/c2cccc(C(F)(F)F)c2)on1,21.1 µM,0.73 µM,> 128 µM,> 100 µM,> 100 µM,> 100 µM,> 100 µM
CCOC(=O)c1cc(/C=C/c2cccc(C)c2)on1,7.4 µM,6.5 µM,> 128 µM,,,,
CCOC(=O)c1cc(/C=C/c2cccc3ccccc23)on1,4 µM,1.6 µM,> 128 µM,,,,
Clc1cncc(Cl)c1/C=C/c1ccno1,> 128 µM,> 128 µM,,,,,
CCOC(=O)c1cc(/C=C/c2c(Cl)cccc2Cl)on1,3.5 µM,2.5 µM,,,,,
CCOC(=O)c1cc(CCc2cccc(C(F)(F)F)c2)on1,15.6 µM,14.2 µM,,,,,
CCOC(=O)c1cc(/C=C/c2ccc(OC)cc2F)on1,10.7 µM,3.8 µM,,,,,
CCOC(=O)c1cc(/C=C/c2cccc(O)c2)on1,28.7 µM,7.8 µM,> 128 µM,,,,
O=C(OCCCC1CCCC1)c1cc(/C=C/c2c(Cl)cncc2Cl)on1,9.3 µM,7.3 µM,,,,,
CCOC(=O)c1cc(/C=C/c2cccc(OC)n2)on1,16 µM,3.8 µM,,,,,
CCOC(=O)c1cc(/C=C\c2cccc([N+](=O)[O-])c2)on1,10.9 µM,5.4 µM,> 128 µM,,,,
CCOC(=O)c1cc(/C=C/c2c(Cl)cncc2Cl)on1,5.1 µM,0.59 µM,> 128 µM,94.4 µM,> 100 µM,> 100 µM,> 100 µM
CCCCOC(=O)c1cc(/C=C/c2cccc(OC)c2)on1,7.6 µM,1.8 µM,,,,,
CCOC(=O)c1cc(/C=C/c2ccnc3ccc(OC)cc23)on1,1.1 µM,0.4 µM,,,,,
CCOC(=O)c1cc(/C=C/c2cccc([N+](=O)[O-])c2)on1,5.1 µM,1.2 µM,> 128 µM,,,,
CCOC(=O)c1cc(/C=C/c2ccncc2)on1,52.4 µM,15.5 µM,> 128 µM,,,,
NNC(=O)c1ccncc1 [ISONIAZID],> 128 µM,0.84 µM,128 µM,,,,
COc1c(N2C[C@@H]3CCCN[C@@H]3C2)c(F)cc2c(=O)c(C(=O)O)cn(C3CC3)c12 [MOXIFLOXACIN],> 128 µM,0.46 µM,,,,,
CO[C@H]1/C=C/O[C@@]2(C)Oc3c(C)c(O)c4c(O)c(c(/C=N/N5CCN(C)CC5)c(O)c4c3C2=O)NC(=O)/C(C)=C\C=C\[C@H](C)[C@H](O)[C@@H](C)[C@@H](O)[C@@H](C)[C@H](OC(C)=O)[C@@H]1C [RIFAMPIN],1.9 µM,0.1 µM,,,,,

# Source: ChEMBL document CHEMBL1155230, “Synthesis, biological evaluation, and structure-activity relationships for 5-[(E)-2-arylethenyl]-3-isoxazolecarboxylic acid alkyl ester derivatives as valuable antitubercular chemotypes” (J Med Chem, 2009)
